From ChEMBL document CHEMBL3808334, “Synthesis and in vitro evaluation of novel triazine analogues as anticancer agents and their interaction studies with bovine serum albumin” (Eur J Med Chem, 2016)

Tests used:
Assay type in all cases: functional
[1] = Growth inhibition of human HOP92 cells incubated for 48 hrs by sulforhodamine B assay; settings: HOP-92, 48 h
Procedure, shortened: (§1)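 Cells seeded at 5,000–40,000/well according to doubling time and preincubated 24 h at 37 °C, 5% CO2. Time-zero plates were TCA-fixed. DMSO concentrate was diluted in medium with 50 µg/ml gentamicin to give five concentrations (10-fold or ½ log steps), then exposed 48 h. Cells were TCA-fixed, stained with 0.4% SRB and read at 515 nm. Percent growth was taken against time-zero and control; GI50, TGI and LC50 derived.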

EKVX [2] = test: Growth inhibition of human EKVX cells incubated for 48 hrs by sulforhodamine B assay; procedure, shortened: as §1
[3] = Growth inhibition of human RPMI8226 cells assessed as cell growth at 10^-7 M incubated for 48 hrs by sulforhodamine B assay; settings: RPMI-8226, 48 h, read-out: Activity
EKVX [4] = test: Growth inhibition of human EKVX cells assessed as cell growth at 10 uM incubated for 48 hrs by sulforhodamine B assay; settings: read-out: Activity
Procedure, shortened: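 Primary screen at one dose (10 µM) across 60 human cancer cell lines. Readout was growth percent relative to untreated control and time-zero.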

SK-MEL-28 = test: Growth inhibition of human SK-MEL-28 cells assessed as cell growth at 10^-8 M incubated for 48 hrs by sulforhodamine B assay; settings: SK-MEL-28, 48 h, read-out: Activity
CCRF-CEM = test: Growth inhibition of human CCRF-CEM cells assessed as cell growth at 10^-5 M incubated for 48 hrs by sulforhodamine B assay; settings: read-out: Activity
Procedure, shortened: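 Leukemia line in the five-dose format: five concentrations from 10-fold or ½-log serial dilutions. Plated at 5,000–40,000 cells per well, preincubated 24 h, then compound added for 48 h at 37 °C, 5% CO₂. Sulforhodamine B absorbance read at 515 nm. Growth is computed against time-zero (Tz) and control (C) readings; GI₅₀ is where [(Ti−Tz)/(C−Tz)]×100 = 50.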

T47D [5] = test: Growth inhibition of human T47D cells assessed as cell growth at 10 uM incubated for 48 hrs by sulforhodamine B assay; settings: read-out: Activity
EKVX [6] = test: Growth inhibition of human EKVX cells assessed as cell growth at 10^-4 M incubated for 48 hrs by sulforhodamine B assay; settings: read-out: Activity; procedure, shortened: as §1
T47D [7] = test: Growth inhibition of human T47D cells assessed as cell growth at 10^-6 M incubated for 48 hrs by sulforhodamine B assay; settings: read-out: Activity
[8] = Growth inhibition of human BT549 cells assessed as cell growth at 10 uM incubated for 48 hrs by sulforhodamine B assay; settings: BT-549, 48 h, read-out: Activity
Procedure, shortened: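 One-dose screen at 10 µM final. Cells are plated at 5,000–40,000 per well according to doubling time and preincubated 24 h at 37 °C, 5% CO₂. Compound (DMSO stock diluted in medium with 50 µg/ml gentamicin) is then added for 48 h. Growth percent is read by sulforhodamine B staining, absorbance at 515 nm.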

[9] = Growth inhibition of human SW620 cells assessed as cell growth at 10^-4 M incubated for 48 hrs by sulforhodamine B assay; settings: SW-620, 48 h, read-out: Activity
HT-29 = test: Growth inhibition of human HT-29 cells assessed as cell growth at 10^-7 M incubated for 48 hrs by sulforhodamine B assay; settings: HT-29, 48 h, read-out: Activity
[10] = Growth inhibition of human SF295 cells assessed as cell growth at 10^-5 M incubated for 48 hrs by sulforhodamine B assay; settings: SF-295, 48 h, read-out: Activity
[11] = Growth inhibition of human TK10 cells assessed as cell growth at 10^-6 M incubated for 48 hrs by sulforhodamine B assay; settings: TK-10, 48 h, read-out: Activity
[12] = Growth inhibition of human Caki1 cells assessed as cell growth at 10^-8 M incubated for 48 hrs by sulforhodamine B assay; settings: CAKI-1, 48 h, read-out: Activity; procedure, shortened: as §1
[13] = Growth inhibition of human OVCAR3 cells incubated for 48 hrs by sulforhodamine B assay; settings: OVCAR-3, 48 h
Procedure, shortened: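 Cells were plated at 5,000–40,000 per well according to doubling time and preincubated 24 h at 37 °C in 5% CO2; time-zero plates were then TCA-fixed. Five concentrations (10-fold or ½-log dilutions, DMSO stock) were incubated 48 h. Cells were TCA-fixed, stained with 0.4% SRB and read at 515 nm. GI50 was taken where [(Ti−Tz)/(C−Tz)]×100 = 50.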

SR = test: Growth inhibition of human SR cells assessed as cell growth at 10^-4 M incubated for 48 hrs by sulforhodamine B assay; settings: read-out: Activity
A549 = test: Growth inhibition of human A549/ATCC cells assessed as cell growth at 10^-7 M incubated for 48 hrs by sulforhodamine B assay; settings: A549, 48 h, read-out: Activity
Procedure, shortened: (§2)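 Five-dose assay: five concentrations from 10-fold or ½-log serial dilutions. Cells are plated at 5,000–40,000 per well according to doubling time, grown 24 h, then exposed 48 h at 37 °C, 5% CO₂. Fixed with cold 50% TCA (final addition) for 60 min at 4 °C and stained with 0.4% SRB in 1% acetic acid. Bound dye is solubilized in 10 mM Tris base and read at 515 nm. GI₅₀ is where [(Ti−Tz)/(C−Tz)]×100 = 50, with a time-zero plate as Tz.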

A498 = test: Growth inhibition of human A498 cells assessed as cell growth at 10^-8 M incubated for 48 hrs by sulforhodamine B assay; settings: A498, 48 h, read-out: Activity; procedure, shortened: as §2
[14] = Growth inhibition of human OVCAR5 cells assessed as cell growth at 10^-4 M incubated for 48 hrs by sulforhodamine B assay; settings: OVCAR-5, 48 h, read-out: Activity
[15] = Growth inhibition of human HL-60(TB) cells assessed as cell growth at 10^-6 M incubated for 48 hrs by sulforhodamine B assay; settings: HL-60, 48 h, read-out: Activity
Procedure, shortened: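 Cells plated at 5,000–40,000/well according to doubling time and preincubated 24 h at 37 °C, 5% CO₂, with time-zero plates TCA-fixed. Drugs were kept as DMSO concentrates at 400× the top concentration and diluted in medium with 50 µg/ml gentamicin. Five 10-fold or ½-log dilutions were run for 48 h, followed by SRB staining and A515. Percent growth = (Ti−Tz)/(C−Tz)×100, or (Ti−Tz)/Tz×100 when Ti<Tz.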

[16] = Growth inhibition of human HCC2998 cells assessed as cell growth at 10^-4 M incubated for 48 hrs by sulforhodamine B assay; settings: HCC 2998, 48 h, read-out: Activity
[17] = read-out: LC50 (the source's name)
[18] = read-out: pLC50 (the source's name) (converted)

Structure (SMILES) | GI50 ([1]; read-out: GI50) [nM] | LC50 (concentration killing 50% of starting cells) ([1]; read-out: LC50) [nM] | TGI ([1]; read-out: TGI) [nM] | GI50 ([1]; read-out: pGI50 (converted)) [nM] | LC50 (concentration killing 50% of starting cells) ([1]; read-out: pLC50 (converted)) [nM] | TGI ([1]; read-out: pTGI (converted)) [nM] | GI50 (EKVX [2]; read-out: GI50) [nM] | TGI (EKVX [2]; read-out: TGI) [nM] | GI50 (EKVX [2]; read-out: pGI50 (converted)) [nM] | TGI (EKVX [2]; read-out: pTGI (converted)) [nM] | growth at 0.1 µM [3] [%] | growth at 10 µM (EKVX [4]) [%] | growth at 0.01 µM (SK-MEL-28) [%] | growth at 10 µM (CCRF-CEM) [%] | growth at 10 µM (T47D [5]) [%] | growth at 100 µM (EKVX [6]) [%] | growth at 1 µM (T47D [7]) [%] | growth at 10 µM [8] [%] | growth at 100 µM [9] [%] | growth at 0.1 µM (HT-29) [%] | further results
Fc1ccc(-c2nc(Nc3ccc(-c4nc5ccccc5[nH]4)cc3)nc(N3CCOCC3)n2)cc1 | 1800 | 7760 | 3740 | 1820 | 7760 | 3720 | 2600 | > 100000 | 2630 | > 100000 | 99 | 7.91 | 101 | 7 | 16.1 | 3 | 88 | 5.16 | -44 | 96 | LC50 (EKVX [2]; read-out: LC50): > 100000 nM; LC50 (EKVX [2]; read-out: pLC50 (converted)): > 100000 nM; growth at 10 µM [10]: -35%; growth at 1 µM [11]: 100%; growth at 0.01 µM [12]: 94%; GI50 ([13]; read-out: GI50): 1820 nM; TGI ([13]; read-out: TGI): 3910 nM; GI50 ([13]; read-out: pGI50 (converted)): 1820 nM; TGI ([13]; read-out: pTGI (converted)): 3890 nM; growth at 100 µM (SR): 1%; growth at 0.1 µM (A549): 100%; growth at 0.01 µM (A498): 100%; growth at 100 µM [14]: -31%; growth at 1 µM [15]: 81%; growth at 100 µM [16]: 2%
Clc1ccc(-c2nc(Nc3ccc(-c4nc5ccccc5[nH]4)cc3)nc(N3CCOCC3)n2)cc1 | 1300 | 5610 | 2700 | 1290 | 5620 | 2690 | 1140 | 2630 | 1150 | 2630 | 99 | -91.3 | 105 | -63 | -64.8 | -15 | 19 | -73.6 | -63 | 99 | growth at 10 µM [10]: -85%; growth at 1 µM [11]: 110%; growth at 0.01 µM [12]: 89%; GI50 ([13]; read-out: GI50): 374 nM; CC50 [13, 17]: 3990 nM; TGI ([13]; read-out: TGI): 1370 nM; GI50 ([13]; read-out: pGI50 (converted)): 372 nM; CC50 [13, 18]: 3980 nM; TGI ([13]; read-out: pTGI (converted)): 1380 nM; growth at 100 µM (SR): 5%; growth at 0.1 µM (A549): 99%; growth at 0.01 µM (A498): 94%; growth at 100 µM [14]: -16%; growth at 1 µM [15]: -29%; growth at 100 µM [16]: 2%
c1ccc2[nH]c(-c3ccc(Nc4nc(N5CCCCC5)nc(N5CCOCC5)n4)cc3)nc2c1 | 1990 | 9340 | 4320 | 2000 | 9330 | 4370 | 2680 | > 100000 | 2690 | > 100000 | 95 | 27.7 | 100 | 3 | 23.4 | 1 | 90 | 23.1 | -53 | 105 | LC50 (EKVX [2]; read-out: LC50): > 100000 nM; LC50 (EKVX [2]; read-out: pLC50 (converted)): > 100000 nM; growth at 10 µM [10]: -43%; growth at 1 µM [11]: 105%; growth at 0.01 µM [12]: 90%; GI50 ([13]; read-out: GI50): 2400 nM; CC50 [13, 17]: > 100000 nM; TGI ([13]; read-out: TGI): 6190 nM; GI50 ([13]; read-out: pGI50 (converted)): 2400 nM; CC50 [13, 18]: > 100000 nM; TGI ([13]; read-out: pTGI (converted)): 6170 nM; growth at 100 µM (SR): -11%; growth at 0.1 µM (A549): 96%; growth at 0.01 µM (A498): 92%; growth at 100 µM [14]: -18%; growth at 1 µM [15]: 100%
